Data from ChEMBL document CHEMBL5058577, “EUbOPEN Chemogenomics Library 2 (Multiplex)” (2022).

System: HEK-293T
Assay: Multiplex assay against HEK293T
Assay type: toxicity, cell-based
Conditions: human
Procedure, shortened: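 Live cells carried four stains from seeding: Hoechst33342, BioTracker Green Microtubule Cytoskeleton Dye, MitoTracker Red and Annexin V Alexa Fluor 680. They were imaged on a CQ1 microscope at 37°C and 5% CO2 after compound addition. Using CellPathfinder machine-learning gating, cells were split into Hoechst high-intensity objects or normal cells, normal cells into healthy, pyknosed or fragmented nuclei, and pyknosed cells into mitotic or apoptotic; tubulin, mitochondrial-mass and membrane-permeability phenotypes are per cents of healthy-nucleus cells.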

[1] = 12 h, 1 µM, compound concentration 1 uM, replicate 1
[2] = 12 h, 1 µM, compound concentration 1 uM, replicate 2
[3] = 12 h, 10 µM, compound concentration 10 uM, replicate 1
[4] = 12 h, 10 µM, compound concentration 10 uM, replicate 2
[5] = 24 h, 1 µM, compound concentration 1 uM, replicate 1
[6] = 24 h, 1 µM, compound concentration 1 uM, replicate 2
[7] = 24 h, 10 µM, compound concentration 10 uM, replicate 1
[8] = 24 h, 10 µM, compound concentration 10 uM, replicate 2
[9] = 48 h, 1 µM, compound concentration 1 uM, replicate 1
[10] = 48 h, 1 µM, compound concentration 1 uM, replicate 2
[11] = 48 h, 10 µM, compound concentration 10 uM, replicate 1
[12] = 48 h, 10 µM, compound concentration 10 uM, replicate 2

## N#Cc1c(Oc2cccc(OS(=O)(=O)CCCC(F)(F)F)c2)cccc1C(F)(F)F
[1]
  Population Apoptotic (%): 35%
  Population Fragmented Nuclei (%): 4%
  Population Healthy Nuclei (%): 86%
  Population Hoechst High Intensity Objects (%): 5%
  Population Membrane Permeable-Phenotype (%): 0%
  Population Mitochondria Different-Phenotype (%): 46%
  Population Mitotic Cells (%): 65%
  Population Normal (%): 94%
  Population Pyknosed Nuclei (%): 8%
  Population Tubulin-Different-Phenotype (%): 38%
  Total Cell Count: 490
[2]
  Population Apoptotic (%): 63%
  Population Fragmented Nuclei (%): 6%
  Population Healthy Nuclei (%): 75%
  Population Hoechst High Intensity Objects (%): 11%
  Population Mitochondria Different-Phenotype (%): 60%
  Population Mitotic Cells (%): 36%
  Population Normal (%): 88%
  Population Pyknosed Nuclei (%): 17%
  Population Tubulin-Different-Phenotype (%): 28%
  Total Cell Count: 349
[3]
  Population Apoptotic (%): 42%
  Population Fragmented Nuclei (%): 8%
  Population Healthy Nuclei (%): 65%
  Population Hoechst High Intensity Objects (%): 10%
  Population Membrane Permeable-Phenotype (%): 0%
  Population Mitochondria Different-Phenotype (%): 74%
  Population Mitotic Cells (%): 57%
  Population Normal (%): 89%
  Population Pyknosed Nuclei (%): 25%
  Population Tubulin-Different-Phenotype (%): 65%
  Total Cell Count: 290
[4]
  Population Apoptotic (%): 44%
  Population Fragmented Nuclei (%): 6%
  Population Healthy Nuclei (%): 64%
  Population Hoechst High Intensity Objects (%): 40%
  Population Mitochondria Different-Phenotype (%): 81%
  Population Mitotic Cells (%): 55%
  Population Normal (%): 59%
  Population Pyknosed Nuclei (%): 28%
  Population Tubulin-Different-Phenotype (%): 58%
  Total Cell Count: 318
[5]
  Population Apoptotic (%): 28%
  Population Fragmented Nuclei (%): 10%
  Population Healthy Nuclei (%): 77%
  Population Hoechst High Intensity Objects (%): 3%
  Population Membrane Permeable-Phenotype (%): 0%
  Population Mitochondria Different-Phenotype (%): 34%
  Population Mitotic Cells (%): 71%
  Population Normal (%): 96%
  Population Pyknosed Nuclei (%): 12%
  Population Tubulin-Different-Phenotype (%): 26%
  Total Cell Count: 654
[6]
  Population Apoptotic (%): 60%
  Population Fragmented Nuclei (%): 8%
  Population Healthy Nuclei (%): 81%
  Population Hoechst High Intensity Objects (%): 9%
  Population Mitochondria Different-Phenotype (%): 48%
  Population Mitotic Cells (%): 40%
  Population Normal (%): 90%
  Population Pyknosed Nuclei (%): 9%
  Population Tubulin-Different-Phenotype (%): 20%
  Total Cell Count: 412
[7]
  Population Apoptotic (%): 43%
  Population Fragmented Nuclei (%): 9%
  Population Healthy Nuclei (%): 77%
  Population Hoechst High Intensity Objects (%): 13%
  Population Membrane Permeable-Phenotype (%): 0%
  Population Mitochondria Different-Phenotype (%): 66%
  Population Mitotic Cells (%): 56%
  Population Normal (%): 86%
  Population Pyknosed Nuclei (%): 13%
  Population Tubulin-Different-Phenotype (%): 56%
  Total Cell Count: 338
[8]
  Population Apoptotic (%): 45%
  Population Fragmented Nuclei (%): 10%
  Population Healthy Nuclei (%): 61%
  Population Hoechst High Intensity Objects (%): 47%
  Population Mitochondria Different-Phenotype (%): 68%
  Population Mitotic Cells (%): 54%
  Population Normal (%): 52%
  Population Pyknosed Nuclei (%): 27%
  Population Tubulin-Different-Phenotype (%): 41%
  Total Cell Count: 312
[9]
  Population Apoptotic (%): 20%
  Population Fragmented Nuclei (%): 13%
  Population Healthy Nuclei (%): 81%
  Population Hoechst High Intensity Objects (%): 1%
  Population Membrane Permeable-Phenotype (%): 1%
  Population Mitochondria Different-Phenotype (%): 21%
  Population Mitotic Cells (%): 79%
  Population Normal (%): 98%
  Population Pyknosed Nuclei (%): 5%
  Population Tubulin-Different-Phenotype (%): 15%
  Total Cell Count: 986
[10]
  Population Apoptotic (%): 56%
  Population Fragmented Nuclei (%): 12%
  Population Healthy Nuclei (%): 82%
  Population Hoechst High Intensity Objects (%): 5%
  Population Membrane Permeable-Phenotype (%): 0%
  Population Mitochondria Different-Phenotype (%): 23%
  Population Mitotic Cells (%): 43%
  Population Normal (%): 94%
  Population Tubulin-Different-Phenotype (%): 13%
  Total Cell Count: 568
[11]
  Population Apoptotic (%): 44%
  Population Fragmented Nuclei (%): 11%
  Population Healthy Nuclei (%): 78%
  Population Hoechst High Intensity Objects (%): 5%
  Population Membrane Permeable-Phenotype (%): 0%
  Population Mitochondria Different-Phenotype (%): 44%
  Population Mitotic Cells (%): 55%
  Population Normal (%): 94%
  Population Pyknosed Nuclei (%): 10%
  Population Tubulin-Different-Phenotype (%): 29%
  Total Cell Count: 464
[12]
  Population Apoptotic (%): 58%
  Population Healthy Nuclei (%): 69%
  Population Hoechst High Intensity Objects (%): 24%
  Population Mitochondria Different-Phenotype (%): 47%
  Population Mitotic Cells (%): 41%
  Population Normal (%): 75%
  Population Pyknosed Nuclei (%): 18%
  Population Tubulin-Different-Phenotype (%): 23%
  Total Cell Count: 363
